Compound activity from PubChem.
A selection: hits, their analogues and other compounds. The true share with any hit is near 1.3%.
EphB4 antag = blocks human EphB4 binding to ephrin-B2. P54760. EphB4 LBD / TNYL-RAW-Alexa532 peptide, fluorescence polarization. inhibition, % at 7 µM. 97,000 compounds, 0.15% hits;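 active = inhibition above the screen-wide mean inhibition plus 3 SD, cut at about 15% in these data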;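 also: 0% = DMSO wells and 100% = excess unlabeled TNYL-RAW peptide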
HIV Rev-RRE inh = HIV Rev-RRE protein-RNA interaction inhibition; P05866; Rev peptide-RRE RNA binding, FRET; inhibition, % at 8 µM; 97,000 compounds, 0.79% hits; AID 704;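 active = inhibition above the screen-wide mean plus 3 SD, cut at about 35% in these data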;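 also: 0% = median DMSO wells and 100% = median Neomycin B control wells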
Target sequence (P05866 whole entry, looked up): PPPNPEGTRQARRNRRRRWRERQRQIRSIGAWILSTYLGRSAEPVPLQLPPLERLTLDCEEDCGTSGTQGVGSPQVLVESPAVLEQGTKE
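Assay system: Labelled RRE RNA duplex and labelled Rev peptide | Times: 5 min preincubation and 15 min binding, 25 °C | Detection: FRET, ex 480 nm, em 540 and 671 nm | Evaluation: % inhibition of FRET ratio versus controls | Benchmarks: DMSO wells as 0% and neomycin B wells as 100% inhibition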
Smad3 FoxH1 inh = blocks human Smad3 binding to FoxH1 peptide; P84022; TR-FRET Smad3/Dy647-FoxH1 peptide binding, europium anti-His; inhibition, % at 25 µM; 88,000 compounds, 0.29% hits; AID 630;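 active = compounds that reduce the energy-transfer binding signal between the protein and its labelled peptide by more than half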;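 also: 0% = Smad3 plus labelled peptide maximal FRET and 100% = peptide-only background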
Target sequence (P84022 whole entry, looked up): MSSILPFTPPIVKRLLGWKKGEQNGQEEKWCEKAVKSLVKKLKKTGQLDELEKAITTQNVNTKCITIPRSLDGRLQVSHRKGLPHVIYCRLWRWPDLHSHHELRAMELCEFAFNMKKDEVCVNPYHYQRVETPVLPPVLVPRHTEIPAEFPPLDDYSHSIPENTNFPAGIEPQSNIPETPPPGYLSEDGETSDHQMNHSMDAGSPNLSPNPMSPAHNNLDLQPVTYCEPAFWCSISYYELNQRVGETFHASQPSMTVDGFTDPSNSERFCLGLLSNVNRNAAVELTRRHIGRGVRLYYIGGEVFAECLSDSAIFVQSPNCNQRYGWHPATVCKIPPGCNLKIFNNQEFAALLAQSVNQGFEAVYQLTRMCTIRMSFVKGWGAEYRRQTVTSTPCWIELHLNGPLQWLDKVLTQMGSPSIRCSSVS
CD11b adhes enh = CD11b/CD18-fibrinogen binding enhancement | P05107+P11215 | K562 CD11b/CD18 adhesion to fibrinogen, ATPlite luminescence | activation, % at 10 µM | 93,000 compounds, 0.07% hits | AID 1499;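 active = 10 µM primary screen giving 50% or more activity, confirmed by 40% or more on retest at that dose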
Phagocytosis inh = inhibitors of macrophage phagocytosis; J774A.1 macrophage IgG-bead phagocytosis, imaging; inhibition, % at 5 µM; 110,000 compounds, 0.07% hits; AID 1029;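 active = inhibition above the mean of the plate negative controls plus 5 SD, cut at about 13% in these data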;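 also: phagocytic index as fraction of beads internalized from green versus red external bead signal; plate controls were DMSO negative control for no effect and cytochalasin-D positive control for full effect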
Mac1 fbg inh = CD11b/CD18-fibrinogen binding inhibition. K562 CD11b/CD18 adhesion to fibrinogen, ATPlite luminescence; Mn2+ added to activate the integrin. inhibition, % at 10 µM. 93,000 compounds, 0.54% hits. AID 1497;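 active = primary inhibition of 50% or more at 10 µM, then 40% or more on retest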
Active calls of the source: *; / = no result given; [ ] = another dose, or the depositor's remark.

SMILES | EphB4 antag | HIV Rev-RRE inh | Smad3 FoxH1 inh | CD11b adhes enh | Phagocytosis inh | Mac1 fbg inh
Cc1ccc(C)c(S(=O)(=O)C(C#N)c2nc3ccccc3nc2N2CCCC2)c1 (centres undefined) | -8 | 64* | 3 | -3 | 0 | 18
COc1cc(C)cc(OC)c1/C=C/C(=O)O | / | / | 9 | / | / | /
Cc1ccc(NC(=O)CN2C(=O)S/C(=C\c3cccn3-c3cccc(C(=O)O)c3)C2=O)c(C)c1 | -9 | -2 | / | 87* | 2 | -17
Nc1nc(N)c2nn(-c3ccc(C(=O)O)cc3)nc2n1 | / | / | 15 | / | / | /
NC(=S)Nc1cccc2cc3ccccc3cc12 | -7 | 102*[fluorescence artefact?] | / | -2 | -5 | 8
Cc1cc(C)nc(NN2C(=O)/C(=C/c3ccc(O)cc3)SC2=S)n1 | 2 | 58* | / | / | / | /
CCOC(=O)c1c(NC(=S)Nc2ccc(Cl)cc2)sc2c1CCN(C)C2 | / | / | / | / | -6 | /
C/C(Nc1ccccc1)=C(/C#N)C(N)=O | -4 | 8 | 96*[fluorescence artefact?] | -1 | 1 | -36
O=C(CSC1=NS(=O)(=O)c2ccccc21)Nc1ccccc1 | 1 | 5 | 2 | -6 | 1 | 72*
COc1ccc(C(=O)Nc2cc(C(C)=O)c(/C=C/N(C)C)oc2=O)cc1 | 6 | 122*[fluorescence artefact?] | / | / | / | /
NC1=NC(=O)/C(=C/c2cn(CCC(=O)O)nc2-c2ccc(Cl)cc2)S1 | / | / | / | / | -6 | /
O=C1C2CCCN2c2ccc(S(=O)(=O)N3CCOCC3)cc2N1Cc1cccc(C(F)(F)F)c1 (centres undefined) | -1 | 10 | / | 142* | 2 | 1
CN1CCN(S(=O)(=O)c2cccc([N+](=O)[O-])c2)CC1 | 1 | 3 | / | / | / | /
O=C1C(=O)c2c(C(=O)c3ccccc3)coc2-c2ccccc21 | -1 | 13 | 0 | 0 | 2 | 59*
Cc1ccc2[nH]c(=O)c(C3C(C#N)=C(N)Oc4c3ccc3cccnc43)cc2c1 (centres undefined) | 7 | 6 | 2 | 58 | 0 | -9
O=C(NCc1ccccc1)c1c(F)c(F)c(F)c(F)c1F | -2 | 8 | 14 | -4 | 0 | 43
Nc1ccc2c(c1)C(=O)C(=O)c1ccccc1-2 | 2 | 4 | 73*[fluorescence artefact?] | -6 | 1 | 11
O=C1c2ccccc2C(=O)C1c1ccnc2ccccc12 | 4 | 9 | 33 | / | / | /
Cc1ccc(-c2nn(C)c(=O)c3ccccc23)cc1CNC(=O)Cn1nc(-c2ccccc2)c2ccccc2c1=O | 8 | 0 | 26 | 133* | -1 | -13
CN1CC=C2C(C#N)=C(N)C(C#N)(C#N)[C@H](c3ccoc3)[C@H]2C1 | -4 | 42* | 1 | -2 | -1 | 10
COc1cccc(C2=CC(c3ccc(N(C)C)cc3)n3ncnc3N2)c1 (centres undefined) | 1 | 34 | 12 | -1 | 1 | -11
O=C(O)c1ccccc1NCn1c(=S)sc2ccccc21 | / | / | 23 | / | / | /
Clc1ccc(CSCc2ccc(Cl)cc2Cl)c(Cl)c1 | / | / | -3 | / | / | /
CCOC(=O)c1ccccc1-c1csc(NS(=O)(=O)c2ccc(Cl)cc2)n1 | -4 | -4 | / | -4 | 0 | 54*
Nc1nc(SCC(=O)O)[nH]c(=O)c1N | / | / | 2 | / | / | /
SMILES | EphB4 antag | HIV Rev-RRE inh | Smad3 FoxH1 inh | CD11b adhes enh | Phagocytosis inh | Mac1 fbg inh
C(CCc1nnc2c(n1)CCCC2)Cc1nnc2c(n1)CCCC2 | / | / | -3 | / | / | /
O=C(O)CCn1cc(/C=C\C(=O)c2ccc(Cl)cc2)c(-c2cccc(Br)c2)n1 | / | / | / | 25 | -10 | 53*
O=C1C2[C@@H](c3ccccc3)N[C@@H](c3ccccc3)C1[C@@H](c1ccccc1)N[C@H]2c1ccccc1 | / | / | -4 | / | / | /
CCc1cc[n+](-c2nc([O-])sc2C=O)cc1 | 0 | 46* | / | 2 | 2 | -14
Cc1cc(C)c2cc3c(N)c(C(=O)N4CCc5ccccc5C4)sc3nc2c1 | 3 | 72* | / | 40 | -1 | -8
COC(=O)C(Cc1c[nH]c2ccccc12)NC(=O)C(C)C (centres undefined) | -5 | -1 | -14 | 3 | 9 | -2
CSc1nsc(/C=C/Nc2ccc(Cl)cc2)c1C#N | 4 | 42* | / | / | / | /
CCNc1ccc(Br)cc(C(=O)/C=C/c2c(Cl)cccc2Cl)c1=O | 1 | 89*[fluorescence artefact?] | 8 | / | / | /
COCCn1c(SCCCC(=O)c2ccc(Br)cc2)nnc1-c1ccncc1 | -3 | 2 | -5 | -5 | -1 | 69*
N[C@@H](CC1=CS(=O)(=O)c2ccc(Cl)cc21)C(=O)O | / | / | 77* | / | / | /
Cc1cccc(NC(=O)c2ccc(S(=O)(=O)N(C)C)cc2)n1 | 18* | 1 | / | -1 | 0 | -19
CCOc1cc2c(cc1OCC)C(c1cc(OC)c(O)c(OC)c1)NCC2 (centres undefined) | / | / | 4 | / | / | /
Cc1cccc(NC(=S)N(C)C2(c3ccccc3Cl)CCCCC2=O)c1 (centres undefined) | 2 | -1 | / | 6 | 33*[artifact] | 8
O=C(NCc1ccccc1)c1sc(=S)n2c1[nH]c(=O)c1ccccc12 | 2 | 0 | 4 | -7 | 2 | 103*
c1ccc2cc(NCNc3ccc4ccccc4c3)ccc2c1 | / | / | 18 | / | / | /
Cc1ccc2cc(C#N)c(SCc3nnc(-c4ccccc4[N+](=O)[O-])o3)nc2c1 | / | / | / | / | -7 | /
NS(=O)(=O)c1ccc(NCc2cnc3ccccc3n2)cc1 | / | / | 9 | / | / | /
O=C(Nc1nc2ccccc2s1)c1ccc(OCC2CCCO2)cc1 (centres undefined) | / | / | / | -6 | -4 | 73
CSc1nnc(C)c(/C=C/Nc2ccc(C)cc2)n1 | 6 | 110*[fluorescence artefact?] | / | -4 | 0 | 5
C[N+](C)(C)CC(=O)N/N=C/c1ccncc1 | / | / | 0 | / | / | /
CCNc1nc2[nH]c(=O)c3c(c2s1)OC(N)=C(C#N)C3c1ccc(C)cc1 (centres undefined) | 0 | 86*[fluorescence artefact?] | / | / | / | /
CCCc1cc(=O)[nH]c(-n2[nH]c3c(c2=O)CCCC3)n1 | -5 | 69* | / | / | / | /
N#CC1=C(N)C(C#N)(C#N)[C@H](c2ccoc2)[C@H]2CN(Cc3ccccc3)CC=C12 | -3 | 100*[fluorescence artefact?] | -1 | -3 | 5 | -2
CC(CCN)(CCN)[N+](=O)[O-] | / | / | -13 | / | / | /
[O-]/N=C1/C(=[OH+])Nc2ccccc21.[O-]Nc1c([O+]=[Cu])[nH]c2ccccc12 | / | / | 10 | / | / | /
Nc1ccccc1C(=O)N/N=C1\C2CN3CCN(C2)CC1(c1ccccc1)C3 | / | / | / | / | 7 | /
COc1ccc(/C=N/Nc2ccc([N+](=O)[O-])cc2)cc1Cn1cc([N+](=O)[O-])cn1 | -4 | 54* | 2 | 3 | -1 | -8
CCOC(=O)Cc1csc(NS(=O)(=O)c2ccccc2)n1 | -7 | 7 | / | / | / | /
COc1cccc(C2CC(c3c(-c4ccccc4)c4cc(Cl)ccc4[nH]c3=O)=NN2S(C)(=O)=O)c1OC (centres undefined) | 5 | 10 | 4 | 0 | 1 | 1
